Measurements from different studies.
Each line is one published result; the experiments were not run side by side.
PIK3CA E545A: Phosphatidylinositol 4,5-bisphosphate 3-kinase catalytic subunit alpha isoform (PIK3CA, Homo sapiens, UniProt P42336, E545A)
PIK3CA H1047L: Phosphatidylinositol 4,5-bisphosphate 3-kinase catalytic subunit alpha isoform (PIK3CA, Homo sapiens, UniProt P42336, H1047L)
PIK3CA C420R: Phosphatidylinositol 4,5-bisphosphate 3-kinase catalytic subunit alpha isoform (PIK3CA, Homo sapiens, UniProt P42336, C420R)
PIK3CA E545K: Phosphatidylinositol 4,5-bisphosphate 3-kinase catalytic subunit alpha isoform (PIK3CA, Homo sapiens, UniProt P42336, E545K)
PIK3CA M1043I: Phosphatidylinositol 4,5-bisphosphate 3-kinase catalytic subunit alpha isoform (PIK3CA, Homo sapiens, UniProt P42336, M1043I)
PIK3CA H1047Y: Phosphatidylinositol 4,5-bisphosphate 3-kinase catalytic subunit alpha isoform (PIK3CA, Homo sapiens, UniProt P42336, H1047Y)

F[C@@H]1CCN(c2nccc(-c3cnn4ncccc34)n2)C1  remaining binding (PIK3CA E545A; binding; 1 µM): 92%
O=c1nc(-c2ccccn2)sc2ccccc12  remaining binding (PIK3CA E545A; cell-free assay, competition with immobilised ligand; 1 µM): 92%
Cc1cnn2ncc(-c3ccnc(N(C)C)n3)c2c1  remaining binding (PIK3CA H1047L; binding; 1 µM): 77%
C[C@H](NC(=O)c1cnc2n1[C@](C)(Cc1ccc(C#N)cc1)C(=O)N2c1cc(Cl)c(F)c(Cl)c1)C(=O)NC1(c2ccccn2)CC1  remaining binding (PIK3CA H1047L; cell-free assay, competition with immobilised ligand; 1 µM): 81%
CNC(=O)[C@@H]1CC[C@@H](n2c(-c3ccc4cnccc4c3)nc3ccc(C(=O)NCc4cccc(C(N)=O)c4)cc32)C1  remaining binding (PIK3CA C420R; binding, competition with immobilised ligand; 1 µM): 90%
CN1CCN(c2ccc(Nc3nccc(-c4cccc([N+](=O)[O-])c4)n3)cc2C(F)(F)F)CC1  remaining binding (PIK3CA H1047L; binding; 10 µM): 4.8%
CCC(=O)N[C@H]1CC[C@@H](C(=O)N(C)c2ccc(-c3nc4ccccc4o3)cc2)C1  remaining binding (PIK3CA E545K; cell-free assay, competition with immobilised ligand; 1 µM): 74%
N[C@H]1CCN(c2nccc(-c3cnn4ncccc34)n2)C1  remaining binding (PIK3CA M1043I; binding; 1 µM): 91%
O=C(NCCCN1CCOCC1)c1ccc(Nc2nccc(-c3cc4ccccc4s3)n2)cc1  remaining binding (Phosphatidylinositol 4,5-bisphosphate 3-kinase catalytic subunit alpha isoform (PIK3CA, Homo sapiens, UniProt P42336, E542K); binding, competition with immobilised ligand; 1 µM): 41%
CN(C)c1ncc(F)c(-c2cnn3ncccc23)n1  remaining binding (PIK3CA E545K; binding; 1 µM): 63%
CCS(=O)(=O)c1cc2cc(C[C@](O)(CC(C)(C)c3ccc(F)cc3C(N)=O)C(F)(F)F)[nH]c2cn1  remaining binding (PIK3CA H1047L; cell-free assay, competition with immobilised ligand; 1 µM): 96%
O=C(NCCCN1CCOCC1)c1ccc(Nc2ncc(Cl)c(-c3ccc(Cl)s3)n2)cc1  remaining binding (PIK3CA C420R; binding, competition with immobilised ligand; 1 µM): 100%
C[C@@H]1CCN(c2nccc(-c3cnn4ncccc34)n2)C1  remaining binding (Phosphatidylinositol 4,5-bisphosphate 3-kinase catalytic subunit alpha isoform (PIK3CA, Homo sapiens, UniProt P42336); binding; 1 µM): 100%
CN(C(=O)c1ccccc1)c1cc(N(C)c2ccc3c(c2)CCc2ccc(C(=O)NCCN4CCOCC4)cc2C3=O)ccc1F  remaining binding (Phosphatidylinositol 4,5-bisphosphate 3-kinase catalytic subunit alpha isoform (PIK3CA, Homo sapiens, UniProt P42336, I800L); cell-free assay, competition with immobilised ligand; 1 µM): 62%
CCN1CCN(Cc2ccc(C(=O)Nc3ccc(C)c(Oc4ccc5c(c4)CC(=O)N5)c3)cc2C(F)(F)F)CC1  remaining binding (PIK3CA H1047L; binding, competition with immobilised ligand; 1 µM): 100%
O=C(Nc1c[nH]nc1C(=O)NC1CCNCC1)c1cc(F)cc(F)c1  remaining binding (PIK3CA M1043I; binding, competition with immobilised ligand; 1 µM): 100%
C[C@@H](c1ccc(-n2cnc3c(N)ncnc32)cc1)N1CCc2nn(C)c(Cc3ccccc3)c2C1=O  remaining binding (PIK3CA C420R; binding, competition with immobilised ligand; 0.1 µM): 98%
CC1CCCN1c1nccc(-c2cnn3ncccc23)n1 (centres unmarked)  remaining binding (PIK3CA M1043I; binding; 1 µM): 100%
Cc1cnc(Nc2ccc(C(=O)N3CCC(N4CCCC4)CC3)cc2)nc1-c1cc2ccccc2s1  remaining binding (PIK3CA H1047L; binding, competition with immobilised ligand; 1 µM): 97%
CCCOc1ccc([C@@H]2[C@@H](C(=O)O)[C@H](c3ccc4c(c3)OCO4)CN2CC(=O)Nc2c(CC)cccc2CC)cc1  remaining binding (PIK3CA E545A; cell-free assay, competition with immobilised ligand; 1 µM): 92%
c1cnn2ncc(-c3ccnc(N4CCC45COC5)n3)c2c1  remaining binding (PIK3CA H1047Y; binding; 1 µM): 83%
COc1cnc(Nc2cccc(S(N)(=O)=O)c2)nc1N1CCN(c2ccccc2)C(=O)C1  remaining binding (PIK3CA C420R; binding, competition with immobilised ligand; 1 µM): 95%
Cc1cc(C)c(-n2ccn3nc(-c4cccnc4)cc23)cc1NC(=O)c1cc(C#N)cc(S(F)(F)(F)(F)F)c1  remaining binding (PIK3CA H1047Y; cell-free assay, competition with immobilised ligand; 0.1 µM): 76.2%
